In ChEMBL document CHEMBL1156799, “Synthesis and biological evaluation of N-hydroxyphenylacrylamides and N-hydroxypyridin-2-ylacrylamides as novel histone deacetylase inhibitors” (J Med Chem, 2010):

Key:
[1] = Metabolic stability in human hepatic microsomes at 1 uM after 30 mins at 37 degC; format: ADME; details: liver microsomes, read-out: Stability
Summary of the method: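 Compound at 1 μM preincubated 10 min at 37 °C in potassium phosphate buffer pH 7.4 with 0.5 mg/mL human or mouse hepatic microsomes; NADP/G6P/G6P-DH cofactor mix added; samples at 0 and 30 min analysed by LC-MS/MS (MRM, verapamil internal standard); % remaining = area 30 min/area 0 min × 100.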

[2] = Metabolic stability in mouse hepatic microsomes at 1 uM after 30 mins at 37 degC; details: liver microsomes
[3] = Metabolic stability in mouse liver microsomes assessed as half life; format: ADME, Microsome
[4] = Clearance in CD1 mouse at 5 mg/kg, iv; details: in vivo
[5] = Half life in CD1 mouse at 15 mg/kg, po; format: ADME, organism-based; parameters: dose 15 mg/kg, route oral; details: in vivo
Summary of the method: (§1)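 Mice dosed orally by gavage at 15 mg/kg, compound in water at 3 mg/mL of the base; iv comparison dose 5 mg/kg in normal saline; 27-30 animals per group; plasma from serial blood samples, protein-precipitated, kept at -80 °C, quantified by LC/MS/MS.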

[6] = Oral bioavailability in CD1 mouse at 15 mg/kg; format: ADME, organism-based; details: in vivo; summary of the method: as §1
[7] = AUC (0 to infinity) in CD1 mouse at 5 mg/kg, iv; format: ADME, organism-based; parameters: time infinity, dose 5 mg/kg, route intravenous; details: plasma
Mus musculus [8] = experiment: Volume of distribution at steady state in CD1 mouse at 5 mg/kg, iv; details: in vivo
[9] = AUC (0 to 24 hrs) in CD1 mouse at 5 mg/kg, iv; format: ADME, organism-based; parameters: time < 24 hr, dose 5 mg/kg, route intravenous; details: plasma
Summary of the method: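 Mice given single iv dose of 5 mg/kg, compound in normal saline at 1 mg/mL as rapid bolus; 27-30 animals per group; blood sampled at several times after dosing, plasma separated by centrifugation, proteins precipitated, stored -80 °C, analysed by LC/MS/MS (ESI).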

in vitro = details: human, liver microsomes
Mus musculus [10] = organism: Mus musculus; experiment: Hepatic blood flow in mouse; format: ADME, organism-based, Liver

CN1CCN(Cc2ccc(C(=O)/C=C/c3cccc(/C=C/C(=O)NO)c3)cc2)CC1
remaining at 0.5 h, 1 µM [1]: 44% | remaining at 0.5 h, 1 µM [2]: 33%

CN1CCN(c2ccccc2C(=O)/C=C/c2cccc(/C=C/C(=O)NO)c2)CC1
remaining at 0.5 h, 1 µM [1]: 62% | remaining at 0.5 h, 1 µM [2]: 44%

O=C(/C=C/c1ccc2c(c1)nc(CCc1ccccc1)n2CCN1CCCC1)NO
half-life [3]: 0.05 h

CN1CCN(Cc2cccc(C(=O)/C=C/c3cccc(/C=C/C(=O)NO)c3)c2)CC1
remaining at 0.5 h, 1 µM [1]: 39% | remaining at 0.5 h, 1 µM [2]: 25%

CN1CCN(Cc2ccc(C(=O)/C=C/c3ccc(/C=C/C(=O)NO)cc3)cc2)CC1
remaining at 0.5 h, 1 µM [1]: 61% | remaining at 0.5 h, 1 µM [2]: 17%

CN1CCN(Cc2cccc(C(=O)/C=C/c3ccc(/C=C/C(=O)NO)cc3)c2)CC1
remaining at 0.5 h, 1 µM [1]: 23% | remaining at 0.5 h, 1 µM [2]: 17%

CN1CCN(Cc2ccccc2C(=O)/C=C/c2ccc(/C=C/C(=O)NO)cc2)CC1
remaining at 0.5 h, 1 µM [1]: 56% | remaining at 0.5 h, 1 µM [2]: 4.2%

CN1CCN(c2ccccc2C(=O)/C=C/c2ccc(/C=C/C(=O)NO)cc2)CC1
clearance [4]: 119 mL/min/kg | half-life [5]: 2 h | remaining at 0.5 h, 1 µM [1]: 38% | bioavailability [6]: 18.1% | AUC(0-inf) [7]: 698 ng·h/mL | Vdss (Mus musculus [8]): 5.4 L/kg | remaining at 0.5 h, 1 µM [2]: 34%

O=C(/C=C/c1cccc(/C=C/C(=O)c2ccccc2)c1)NO
remaining at 0.5 h, 1 µM [1]: 9% | remaining at 0.5 h, 1 µM [2]: 6%

CN1CCN(Cc2cccc(C(=O)/C=C/c3cccc(/C=C/C(=O)NO)n3)c2)CC1
remaining at 0.5 h, 1 µM [1]: 45% | remaining at 0.5 h, 1 µM [2]: 40%

CN1CCN(c2cccc(C(=O)/C=C/c3ccc(/C=C/C(=O)NO)nc3)c2)CC1
remaining at 0.5 h, 1 µM [1]: 41% | remaining at 0.5 h, 1 µM [2]: 20%

CN1CCN(c2ccc(C(=O)/C=C/c3ccc(/C=C/C(=O)NO)cc3)cc2)CC1
remaining at 0.5 h, 1 µM [1]: 33% | remaining at 0.5 h, 1 µM [2]: 9.1%

CN1CCN(c2cccc(C(=O)/C=C/c3ccc(/C=C/C(=O)NO)cc3)c2)CC1
remaining at 0.5 h, 1 µM [1]: 44% | remaining at 0.5 h, 1 µM [2]: 6.2%

O=C(/C=C/c1ccc(/C=C/C(=O)c2ccccc2)cn1)NO
remaining at 0.5 h, 1 µM [1]: 14% | remaining at 0.5 h, 1 µM [2]: 6%

CN1CCN(c2ccc(C(=O)/C=C/c3cccc(/C=C/C(=O)NO)n3)cc2)CC1
remaining at 0.5 h, 1 µM [1]: 35% | remaining at 0.5 h, 1 µM [2]: 19%

CN1CCN(c2cccc(C(=O)/C=C/c3cccc(/C=C/C(=O)NO)c3)c2)CC1
remaining at 0.5 h, 1 µM [1]: 55% | remaining at 0.5 h, 1 µM [2]: 7.2%

CN1CCN(Cc2ccccc2C(=O)/C=C/c2cccc(/C=C/C(=O)NO)n2)CC1
remaining at 0.5 h, 1 µM [1]: 67% | remaining at 0.5 h, 1 µM [2]: 40%

Cc1[nH]c2ccccc2c1CCNCc1ccc(/C=C/C(=O)NO)cc1 [PANOBINOSTAT]
clearance [4]: 305 mL/min/kg | half-life [5]: 1.37 h | bioavailability [6]: 4.6% | AUC(0-inf) [7]: 273 ng·h/mL | Vdss (Mus musculus [8]): 15.1 L/kg

CN1CCN(c2ccc(C(=O)/C=C/c3cccc(/C=C/C(=O)NO)c3)cc2)CC1
remaining at 0.5 h, 1 µM [1]: 40% | remaining at 0.5 h, 1 µM [2]: 5.9%

CN1CCN(c2cccc(C(=O)/C=C/c3cccc(/C=C/C(=O)NO)n3)c2)CC1
clearance [4]: 55.3 mL/min/kg | half-life [5]: 8.5 h | remaining at 0.5 h, 1 µM [1]: 35% | bioavailability [6]: 2% | AUC(0-inf) [7]: 1510 ng·h/mL | Vdss (Mus musculus [8]): 18.3 L/kg | remaining at 0.5 h, 1 µM [2]: 29%

CN1CCN(Cc2cccc(C(=O)/C=C/c3ccc(/C=C/C(=O)NO)nc3)c2)CC1
clearance [4]: 113 mL/min/kg | half-life [5]: 6.7 h | remaining at 0.5 h, 1 µM [1]: 32% | bioavailability [6]: 3.9% | AUC(0-inf) [7]: 736 ng·h/mL | Vdss (Mus musculus [8]): 28.4 L/kg | remaining at 0.5 h, 1 µM [2]: 46%

CN1CCN(c2ccccc2C(=O)/C=C/c2cccc(/C=C/C(=O)NO)n2)CC1
clearance [4]: 44 mL/min/kg | half-life [5]: 8.6 h | remaining at 0.5 h, 1 µM [1]: 58% | bioavailability [6]: 2.9% | AUC(0-inf) [7]: 1900 ng·h/mL | Vdss (Mus musculus [8]): 13.9 L/kg | remaining at 0.5 h, 1 µM [2]: 57%

O=C(/C=C/c1cccc(S(=O)(=O)Nc2ccccc2)c1)NO [BELINOSTAT]
clearance [4]: 193 mL/min/kg | half-life [5]: 1.21 h | bioavailability [6]: 6.66% | AUC(0-inf) [7]: 431 ng·h/mL | Vdss (Mus musculus [8]): 5.03 L/kg

O=C(/C=C/c1ccc(/C=C/C(=O)c2ccccc2)cc1)NO
remaining at 0.5 h, 1 µM [1]: 5% | remaining at 0.5 h, 1 µM [2]: 2%

O=C(/C=C/c1cc(/C=C/C(=O)c2ccccc2)ccn1)NO
remaining at 0.5 h, 1 µM [1]: 16% | remaining at 0.5 h, 1 µM [2]: 14%

O=C(/C=C/c1cccc(/C=C/C(=O)c2ccccc2)n1)NO
remaining at 0.5 h, 1 µM [1]: 38% | remaining at 0.5 h, 1 µM [2]: 11%

CN1CCN(Cc2ccc(C(=O)/C=C/c3cccc(/C=C/C(=O)NO)n3)cc2)CC1
clearance [4]: 29.2 mL/min/kg | half-life [5]: 7.3 h | remaining at 0.5 h, 1 µM [1]: 51% | AUC(0-t) at 24 h [9]: 2520 ng·h/mL | bioavailability [6]: 2.6% | Vdss (Mus musculus [8]): 16.07 L/kg | remaining at 0.5 h, 1 µM [2]: 46%

CN1CCN(c2ccccc2C(=O)/C=C/c2ccc(/C=C/C(=O)NO)nc2)CC1
clearance [4]: 59.7 mL/min/kg | half-life [5]: 2.3 h | remaining at 0.5 h, 1 µM [1]: 65% | bioavailability [6]: 6.3% | AUC(0-inf) [7]: 1400 ng·h/mL | Vdss (Mus musculus [8]): 2.1 L/kg | remaining at 0.5 h, 1 µM [2]: 61%

O=C(CCCCCCC(=O)Nc1ccccc1)NO [VORINOSTAT]
half-life [3]: 0.467 h | clearance [4]: 127 mL/min/kg | half-life [5]: 0.5 h | bioavailability [6]: 12.1% | AUC(0-inf) [7]: 657 ng·h/mL | Vdss (Mus musculus [8]): 1.2 L/kg | half-life (in vitro): 1 h | LBF (Mus musculus [10]): 90 mL/min/kg

CN1CCN(Cc2ccccc2C(=O)/C=C/c2ccc(/C=C/C(=O)NO)nc2)CC1
clearance [4]: 55.8 mL/min/kg | half-life [5]: 5.55 h | remaining at 0.5 h, 1 µM [1]: 93% | bioavailability [6]: 4.5% | AUC(0-inf) [7]: 1490 ng·h/mL | Vdss (Mus musculus [8]): 11.7 L/kg | remaining at 0.5 h, 1 µM [2]: 53%

CN1CCN(Cc2ccccc2C(=O)/C=C/c2cccc(/C=C/C(=O)NO)c2)CC1
clearance [4]: 98 mL/min/kg | half-life [5]: 8.27 h | remaining at 0.5 h, 1 µM [1]: 62% | bioavailability [6]: 3.1% | AUC(0-inf) [7]: 849 ng·h/mL | Vdss (Mus musculus [8]): 20.1 L/kg | remaining at 0.5 h, 1 µM [2]: 35%

CN1CCN(Cc2ccc(C(=O)/C=C/c3ccc(/C=C/C(=O)NO)nc3)cc2)CC1
clearance [4]: 79.2 mL/min/kg | half-life [5]: 9.7 h | remaining at 0.5 h, 1 µM [1]: 47% | bioavailability [6]: 5.5% | AUC(0-inf) [7]: 1050 ng·h/mL | Vdss (Mus musculus [8]): 31.9 L/kg | remaining at 0.5 h, 1 µM [2]: 56%

CN1CCN(c2ccc(C(=O)/C=C/c3ccc(/C=C/C(=O)NO)nc3)cc2)CC1
remaining at 0.5 h, 1 µM [1]: 43% | remaining at 0.5 h, 1 µM [2]: 3.8%
